B2AR ag – human beta-2 adrenergic receptor agonism by FAP | P07550 | Am2.2-beta2AR cells, FAP receptor internalization, flow cytometry | response, % (test concentration not listed) | 0.43% of 340,000 active;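 active = response above a set limit, near 3 SD of response in nonfluorescent compounds, cut at about 42% in these data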
UHRF1 MBD2 ctr – human UHRF1 methylated DNA binding inhibitors. Q96T88. inhibition, % at 4.4 µM. UHRF1 binding to methylated oligo, TR-FRET. 0.75% of 370,000 active; in the data active = inhibition above about 21%;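 note: UHRF1 SRA domain binding a hemimethylated CpG hairpin DNA probe; 0% = median of test compound wells and 100% = reference inhibitor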
Target sequence (Q96T88 whole entry, looked up, the tested form may be a part): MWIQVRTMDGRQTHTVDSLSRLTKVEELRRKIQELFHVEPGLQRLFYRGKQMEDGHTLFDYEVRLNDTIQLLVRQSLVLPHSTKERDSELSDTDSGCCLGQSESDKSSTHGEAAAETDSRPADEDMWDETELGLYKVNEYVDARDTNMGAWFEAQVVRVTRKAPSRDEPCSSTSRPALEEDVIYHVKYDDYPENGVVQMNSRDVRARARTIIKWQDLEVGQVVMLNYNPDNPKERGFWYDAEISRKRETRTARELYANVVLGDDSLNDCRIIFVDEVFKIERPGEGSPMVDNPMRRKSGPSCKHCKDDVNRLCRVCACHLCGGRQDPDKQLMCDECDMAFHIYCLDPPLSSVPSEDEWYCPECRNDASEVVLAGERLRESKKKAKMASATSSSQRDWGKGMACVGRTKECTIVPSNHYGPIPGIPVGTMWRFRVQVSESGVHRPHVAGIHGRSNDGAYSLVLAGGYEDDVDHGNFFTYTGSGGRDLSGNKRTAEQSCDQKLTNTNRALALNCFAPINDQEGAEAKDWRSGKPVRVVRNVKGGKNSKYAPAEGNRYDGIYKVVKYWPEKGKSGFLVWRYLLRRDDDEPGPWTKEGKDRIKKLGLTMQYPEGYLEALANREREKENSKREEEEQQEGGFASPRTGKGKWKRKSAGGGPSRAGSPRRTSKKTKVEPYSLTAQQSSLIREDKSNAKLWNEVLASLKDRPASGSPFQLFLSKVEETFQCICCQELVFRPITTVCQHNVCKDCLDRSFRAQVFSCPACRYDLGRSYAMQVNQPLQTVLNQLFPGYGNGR
Rin1-Abl PPI inh – inhibitors of human Rin1-Abl protein interaction; P00519+Q13671; TR-FRET Rin1/Abl binding, biochemical; inhibition, % at 7.35 µM; 0.4% of 360,000 active; AID 588664; in the data active = inhibition above about 5%, passing the limit was not always enough
Arrestin-AP2 inh – blocks beta-arrestin peptide binding to AP2 adaptin; FITC-arrestin peptide / GST-AP2 beads, flow cytometry; AP2 beta2 appendage carries R879A mutation; inhibition, % at 10 µM; 0.31% of 340,000 active;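 active = inhibition above a set limit, near 3 SD of compounds lacking own fluorescence, cut at about 54% in these data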;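 note: plate controls were DMSO wells for no effect and 5 µM unlabelled arrestin peptide for full effect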
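System: GST-AP2 R879A glutathione beads. Medium: PBS with 0.05% Tween 20 and 0.1% BSA. Also added: FITC-arrestin peptide, 50 nM. Incubation: 12 min plus 1 h, RT. Measured by: high-throughput flow cytometry of beads, ex 488, em 535 nm. Evaluation: percent drop in bead-associated FITC signal.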
MBD2 DNA inh – blocks human MBD2 binding to methylated DNA; Q9UBB5; TR-FRET, MBD2 binding to methylated oligonucleotide; inhibition, % at 4.4 µM; 0.31% of 370,000 active; AID 686964; in the data active = inhibition above about 13%
ABHD5-PLIN5 inh – ABHD5-PLIN5 protein interaction inhibition; Q00G26+Q8WTS1; inhibition, % at 4 µM; 0.78% of 360,000 active; Split G. princeps luciferase complementation, luminescence, 4 h;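 active = inhibition above the mean inhibition across every tested compound plus 3 SD, cut at about 22% in these data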;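 note: 0% = DMSO only wells and the 100% control is not disclosed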
Beta2AR ag CP1 – human beta-2 adrenergic receptor agonism, cherry pick; Am2.2-beta2AR cells, FAP surface receptor, flow cytometry; hits give low values; shares compounds with B2AR ag; percent response (surface receptor), % at 10 µM; 25% of 1,100 active;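 active = surface receptor percent response at or below 58%, roughly 3 SD from nonfluorescent compounds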
B2AR FAP counter – fluorescence artifact in beta-2AR agonist FAP counterscreen. AID 588765. Am2.2 cells, FAP fluorogen flow cytometry; hits give low values. shares compounds with B2AR ag. calls only at 10 µM. 1,100 tested, under 10 active;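 active = percent response below a set limit in fluorescence channel 1 and below 50% in channel 8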
Active calls of the source: *; i = inactive; / = not tested or not shown. A selection: hits, their analogues and other compounds. The true share with any hit is near 2.5%.

SMILES | B2AR ag | UHRF1 MBD2 ctr | Rin1-Abl PPI inh | Arrestin-AP2 inh | MBD2 DNA inh | ABHD5-PLIN5 inh | Beta2AR ag CP1 | B2AR FAP counter
CC1CCN(C(=O)COC(=O)c2ccccc2C(=O)c2ccccc2)CC1 | -2.4 | -0.9 | 1.4 | -15.8 | 0.2 | 5.9 | 113.0 | i
CN1CCc2c(sc3nc(SCC(=O)N4CCCCC4)n(-c4ccccc4)c(=O)c23)C1 | 60.8* | 5.4 | -4.4 | 7.4 | 7.9 | 4.7 | / | i
c1ccc(-c2cc(-c3ccccc3)ncn2)cc1 | -0.4 | 2.4 | -0.7 | 1.1 | 4.4 | -1.8 | / | /
COC(=O)[C@]1(C#N)CC(=O)N(c2ccccc2)[C@@H]1c1ccccc1 | / | 1.0 | / | / | -4.8 | / | / | /
CN(CCO)c1ccc2c(c1)Oc1ccccc1CN(Cc1cn(Cc3cccc(C(F)(F)F)c3)nn1)S2(=O)=O | / | 2.0 | / | / | -3.5 | / | / | /
Fc1ccc(NC(=S)Nc2nccs2)cc1 | 2.0 | 2.0 | -0.7 | -14.9 | 6.5 | -4.9 | / | /
CCCC1CCC2(CCCN2CCOC(=O)Nc2cccc(Cl)c2)CC1 (centres undefined) | / | -2.3 | / | / | 2.1 | / | / | /
COc1ccc(Cc2c(C3CCCCC3)nc3c(C)cc(Br)cn23)c(C)c1 | / | 1.0 | -3.3 | / | 4.3 | -9.0 | / | /
CN1CCCC(CC2c3ccccc3Sc3ccccc32)C1 (centres undefined) | 36.9 | 7.1 | -0.6 | 2.1 | 6.7 | 14.9 | 80.5 | i
Cc1ccccc1N(C(=O)c1snc(C(N)=O)c1N)C(C(=O)NCc1ccccc1)c1ccc(O)cc1 (centres undefined) | -1.0 | -1.7 | -0.3 | -2.2 | -1.9 | -7.9 | / | /
Cc1ccccc1NC(=O)C(C)Sc1nnc(CN2CCCC2)n1Cc1ccccc1 (centres undefined) | / | -0.6 | 1.8 | / | 3.4 | -6.5 | / | /
O=C(CCC1CCCN(C(=O)c2cc(F)ccc2F)C1)N1CCN(c2ccccn2)CC1 (centres undefined) | / | 6.3 | 1.7 | / | 3.2 | -1.5 | / | /
COc1ccc(/C=C(\C#N)C(=O)NCCc2ccccc2)cc1OCc1ccccc1 | -4.0 | -1.6 | 1.4 | -6.0 | -2.3 | 2.5 | / | /
CN(c1cccc2cccnc12)S(=O)(=O)c1ccccc1 | -2.1 | -2.3 | -1.8 | 6.2 | 4.8 | 3.1 | 102.5 | i
Cc1c(C(=O)Nc2ccc(Cl)cc2)c2ccccn2c1CCc1ccncc1 | -18.2 | 23.6* | -0.3 | 24.2 | -0.1 | 1.7 | / | /
CCOC(=O)[C@@]12CCCC=C1N(CCc1ccc(Cl)cc1)C(=O)[C@H]2CC(=O)N1CCCC1 | / | 1.5 | / | / | 1.9 | / | / | /
CCCCCCCCN1C(=O)[C@@H](CC(=O)NCc2cccs2)C[C@@]2(C(=O)OC)C1=C[C@H](C(C)C)O[C@@H]2C1CC1 | / | -1.0 | / | / | -2.3 | / | / | /
Cc1c2ccccc2cc[n+]1CCCS(=O)(=O)[O-] | 1.4 | -1.9 | 1.4 | -9.1 | -2.2 | -4.5 | / | /
COc1ccc(C(=O)NCC(=O)OCC(=O)Nc2cc(OC)ccc2OC)cc1 | 64.5* | 1.5 | 0.6 | -1.8 | -3.2 | -6.6 | 102.5 | i
CC(=O)Nc1ccc(S(=O)(=O)NCCc2csc(-c3cccnc3)n2)cc1 | 83.0* | 3.6 | 2.2 | -16.1 | 0.0 | -4.4 | 13.4* | i
CSC(SC)=C(C#N)C(=O)c1ccccc1 | 70.3* | 0.7 | 1.8 | 1.4 | 0.6 | -3.8 | / | /
CCOC(=O)C1(C)C=C(Nc2ccc(O)cc2)C(=O)N1c1ccc(O)cc1 (centres undefined) | 51.8* | 5.3 | 1.0 | 2.0 | -5.6 | -5.1 | 27.5* | i
Cn1c(SCC(=O)N/N=C/C=C/c2ccco2)nc2ccccc21 | -11.5 | 9.3 | 2.5 | 21.6 | 12.6 | 9.1 | 98.4 | i
Cc1ccccc1Cn1c(=N)n(CC(=O)c2ccc([N+](=O)[O-])cc2)c2ccccc21 | 54.8* | 5.2 | 0.8 | -5.3 | -0.8 | -3.9 | 22.2* | i
CC(C)(CC(=O)O)CC(=O)O | -5.8 | 0.6 | 1.5 | 1.7 | -7.5 | 16.9 | / | /

Screening results (PubChem)
